# Legend:
# [1] = molecular target: T1, Growth hormone secretagogue receptor type 1 (Homo sapiens, UniProt Q92847); assay: Antagonist activity at recombinant human GHSR1a expressed in HEK293 cells assessed as inhibition of ghrelin-induced intracellular calcium release incubated for 20 secs and measured after 2 mins by FLIPR assay; assay type: functional, cell-based
# Method in brief: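 HEK293/GHSR1a cells were dye-loaded for 30-60 min. Compounds and 10 nM ghrelin were added at t = 20 s, with a 15 min compound preincubation described. Calcium response was read for 2 min. IC50 was taken from dose-response fits of the reduction in ghrelin response; mean of at least two independent runs done in triplicate.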
# [2] = molecular target: T1, Growth hormone secretagogue receptor type 1; assay: Inverse agonist at recombinant human GHSR1a expressed in HEK293 cells assessed as decrease in IP1 accumulation after 1 hr by IP1-d2-based HTRF assay; assay type: functional, cell-based
# Method in brief: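 HEK293 cells stably expressing human GHSR1a were seeded on Matrigel in complete DMEM for 18–22 h at 37 °C, 5% CO2. Compound in stimulation buffer was applied for 1 h at 37 °C. IP1-d2 and Tb-cryptate were then added for 1 h at room temperature, with HTRF read at 620/665 nm. Mean of at least two independent runs in triplicate.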
# [3] = molecular target: T1, Growth hormone secretagogue receptor type 1; assay: Agonist activity at recombinant human GHSR1a expressed in HEK293 cells assessed as induction of intracellular calcium release after 15 mins by FLIPR assay; assay type: functional, cell-based; conditions: read-out: EC50
# Method in brief: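 HEK293 cells stably expressing human GHSR1a, seeded 24 h before the run, then loaded with calcium dye for 30-60 min at room temperature or 37 °C. DMSO-dissolved compounds were added and intracellular calcium release was monitored by FLIPR fluorescence.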
# [4] = Clearance in mouse liver microsomes at 0.625 uM preincubated for 5 mins followed by NADPH addition and measured after 60 mins by LC-MS/MS analysis; assay type: ADME, microsome; conditions: read-out: CLH
# Method in brief: (§1)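 Liver microsomes (0.625 mg/mL protein) in 50 mM potassium phosphate pH 7.4 with 0.625 µM test item, prewarmed 5 min at 37 °C. Reaction started with NADPH (5 mM solution). Samples taken at 0, 5, 15, 30 and 60 min into cold MeCN with internal standard, analysed by LC-MS/MS. Intrinsic clearance derived by the half-life approach.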
# [5] = Clearance in rat liver microsomes at 0.625 uM preincubated for 5 mins followed by NADPH addition and measured after 60 mins by LC-MS/MS analysis; assay type: ADME, microsome; conditions: read-out: CLH; method in brief: as §1
# [6] = Clearance in dog liver microsomes at 0.625 uM preincubated for 5 mins followed by NADPH addition and measured after 60 mins by LC-MS/MS analysis; assay type: ADME, Canis lupus familiaris, microsome; conditions: read-out: CLH; method in brief: as §1
# [7] = Clearance in human liver microsomes at 0.625 uM preincubated for 5 mins followed by NADPH addition and measured after 60 mins by LC-MS/MS analysis; assay type: ADME, microsome; conditions: read-out: CLH; method in brief: as §1
# T1 sequence (Q92847 whole entry): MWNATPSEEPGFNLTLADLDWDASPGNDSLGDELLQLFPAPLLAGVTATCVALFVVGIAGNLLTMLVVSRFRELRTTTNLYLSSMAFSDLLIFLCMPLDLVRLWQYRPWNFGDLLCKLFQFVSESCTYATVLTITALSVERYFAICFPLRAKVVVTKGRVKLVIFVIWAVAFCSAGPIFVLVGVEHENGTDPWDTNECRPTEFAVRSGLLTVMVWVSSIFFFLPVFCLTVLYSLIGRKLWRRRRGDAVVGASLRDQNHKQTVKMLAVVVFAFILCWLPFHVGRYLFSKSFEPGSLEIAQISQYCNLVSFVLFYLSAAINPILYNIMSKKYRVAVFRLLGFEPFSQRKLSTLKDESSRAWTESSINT
Compound,IC50 [1],EC50 ([2]; read-out: EC50),EC50 [3],EC50 ([2]; hek293),microsomal CLint at 0.625 µM [4],microsomal CLint at 0.625 µM [5],microsomal CLint at 0.625 µM [6],microsomal CLint at 0.625 µM [7]
Cc1cc(-c2ccc3c(c2)CCC3N2CCC(N(C)C(=O)N[C@@H](C)c3ccc(C#CC4CC4)c(Cl)c3Cl)C(C)(C)C2)ncn1 (some centres not stated),530 nM,363 nM,,,,,,
Cc1cn2cc(C(C)NC(=O)N(C)C3CCN(C)CC3)nc2s1 (configuration not stated),> 30000 nM,,> 30 µM,Not Active,,,,
COc1ccc([C@H](C)NC(=O)N(C)C2CCN(C3CCc4cc(C)ccc43)CC2)c(Cl)c1Cl (some centres not stated),329 nM,73 nM,,,217 µL/min/mg,143 µL/min/mg,168 µL/min/mg,80.3 µL/min/mg
Cc1cc(-c2ccc3c(c2)CCC3N2CCC(N(C)C(=O)N[C@@H](CC3CC3)c3ccc(-c4cnccn4)c(Cl)c3Cl)CC2)ncn1 (some centres not stated),4540 nM,484 nM,,,,,,
Cc1cc(-c2ccc3c(c2)CCC3N2CCC(N(C)C(=O)N[C@@H](C)c3ccc(C(=O)O)c(Cl)c3Cl)CC2)ncn1 (some centres not stated),> 30000 nM,,,Not Active,,,,
Cc1cc(-c2ccc3c(c2)CC[C@H]3N2CC3(CCN(C(=O)N[C@@H](C)c4ccc(-c5cnccn5)c(Cl)c4Cl)CC3)C2)ncn1,1210 nM,483 nM,> 30 µM,,,,,
COc1ccc([C@H](C)NC(=O)N(C)C2CCN(C3CCc4cc(Cl)ccc43)CC2)c(Cl)c1Cl (some centres not stated),315 nM,40.7 nM,,,388 µL/min/mg,271 µL/min/mg,,241 µL/min/mg
Cc1cc(-c2ccc3c(c2)CCC3N2CCC(N(C)C(=O)N[C@@H](C)c3ccc(C4CC4)c(Cl)c3Cl)CC2)ncn1 (some centres not stated),2870 nM,298 nM,,,,,,
COc1ccc([C@H](CC2CC2)NC(=O)N(C)C2CCN(C3CCc4cc(-c5cc(C)ncn5)ccc43)CC2)c(Cl)c1Cl (some centres not stated),1800 nM,439 nM,,,,,,
COc1ccc([C@H](C)NC(=O)N(C)C2CCN(C3CCc4cc(-c5cc(C)ncn5)ccc43)CC2)c(Cl)c1Cl (some centres not stated),171 nM,67 nM,,,122 µL/min/mg,69.5 µL/min/mg,241 µL/min/mg,94.2 µL/min/mg
Cc1cc(-c2ccc3c(c2)CCC3N2CCC(N(C)C(=O)N[C@H](c3ccc(-c4cnccn4)c(Cl)c3Cl)C(F)(F)F)CC2)ncn1 (some centres not stated),8080 nM,2160 nM,,,,,,
COc1ccc([C@H](C)NC(=O)N(C)C2CCN(C3CCc4cc(O)ccc43)CC2)c(Cl)c1Cl (some centres not stated),1300 nM,,,Not Active,117 µL/min/mg,,,87.1 µL/min/mg
Cc1cc(-c2ccc3c(c2)CCC3N2CCC(N(C)C(=O)N[C@@H](C)c3ccc(N)c(Cl)c3Cl)CC2)ncn1 (some centres not stated),571 nM,121 nM,,,,,,
Cc1ccc2c(c1)CCC2N1CCC(N(C)C(=O)N[C@@H](C)c2ccc(O)c(Cl)c2Cl)CC1 (some centres not stated),1170 nM,189 nM,,,,,,
CCN(C(=O)N[C@@H](C)c1ccc(C#CC2CC2)c(Cl)c1Cl)C1CCN(C2CCc3cc(-c4cc(C)ncn4)ccc32)CC1 (some centres not stated),2920 nM,937 nM,,,,,,
C[C@H](NC(=O)N(C)C1CCN(C2CCc3cc(-c4cncnc4)ccc32)CC1)c1ccc(C#CC2CC2)c(Cl)c1Cl (some centres not stated),85.9 nM,84.8 nM,,,,,,
Cc1cc(-c2ccc3c(c2)CCC3N2CCC(N(C)C(=O)N[C@@H](C)c3ccc(C#CC4CC4)c(Cl)c3Cl)C2)ncn1 (some centres not stated),148 nM,,,Not Active,,,,
Cc1cc(-c2ccc3c(c2)CCC3N2CCC(N(C)C(=O)N[C@@H](CC3CC3)c3cccc(Cl)c3Cl)CC2)ncn1 (some centres not stated),5400 nM,970 nM,,,,,,
Cc1cc(-c2ccc3c(c2)CC[C@H]3N2CC3(CCN(C(=O)N[C@@H](C)c4cccc(Cl)c4Cl)CC3)C2)ncn1,4010 nM,,> 30 µM,Not Active,,,,

Compound,IC50 [1],EC50 ([2]; read-out: EC50),EC50 [3],EC50 ([2]; hek293),microsomal CLint at 0.625 µM [4],microsomal CLint at 0.625 µM [5],microsomal CLint at 0.625 µM [6],microsomal CLint at 0.625 µM [7]
COC(=O)c1ccc([C@H](C)NC(=O)N(C)C2CCN(C3CCc4cc(-c5cc(C)ncn5)ccc43)CC2)c(Cl)c1Cl (some centres not stated),303 nM,96 nM,,,,,,
Cc1ccc2c(c1)CCC2N1CCC(N(C)C(=O)N[C@@H](C)c2ccc(C3CC3)c(Cl)c2Cl)CC1 (some centres not stated),2370 nM,,,Not Active,,,,
Cc1cc(-c2ccc3c(c2)CCC3N2CCC(N(C)C(=O)NCc3ccc(C#CC4CC4)c(Cl)c3Cl)CC2)ncn1 (configuration not stated),1130 nM,,,Not Active,,,,
Cc1cc(-c2ccc3c(c2)CCC3N2CCC(N(C)C(=O)NC(C)c3cccc(Cl)c3Cl)CC2)ncn1 (configuration not stated),2330 nM,,> 30 µM,Not Active,,,,
C[C@H](NC(=O)N(C)C1CCN(C2CCc3ccccc32)CC1)c1ccc(C#CC2CC2)c(Cl)c1Cl (some centres not stated),919 nM,,,Not Active,,,,
C[C@H](NC(=O)N(C)C1CCN(C2CCc3cc(-c4ncccn4)ccc32)CC1)c1ccc(C#CC2CC2)c(Cl)c1Cl (some centres not stated),798 nM,634 nM,,,,,,
Cc1cn2cc(CNC(=O)N(C)C3CCN(C)CC3)nc2s1,> 30000 nM,,> 30 µM,Not Active,,,,
COc1ccc2c(c1)CCC2N1CCC(N(C)C(=O)N[C@@H](C)c2ccc(OC)c(Cl)c2Cl)CC1 (some centres not stated),120 nM,85.7 nM,,,,,,
Cc1cc(-c2ccc3c(c2)CCC3N2CCC(N(C)C(=O)N[C@@H](C)c3ccc(C#CC4CC4)c(Cl)c3Cl)CC2)ncn1 (some centres not stated),80 nM,51 nM,,,42.6 µL/min/mg,19.2 µL/min/mg,62.3 µL/min/mg,53.9 µL/min/mg
COc1ccc([C@H](C)NC(=O)N(C)C2CCN(C3CCc4cc(-n5nccn5)ccc43)CC2)c(Cl)c1Cl (some centres not stated),240 nM,70 nM,,,244 µL/min/mg,,,79.8 µL/min/mg
Cc1cc(-c2ccc3c(c2)CC[C@@H]3N2CCC(N(C)C(=O)N[C@@H](C)c3ccc(C#CC4CC4)c(Cl)c3Cl)CC2)ncn1,1280 nM,1280 nM,,,,,,
Cc1ccc2c(c1)CCC2N1CCC(N(C)C(=O)N[C@@H](C)c2ccc(C#CC3CC3)c(Cl)c2Cl)CC1 (some centres not stated),282 nM,117 nM,,,,,,
CC[C@H](NC(=O)N(C)C1CCN(C2CCc3cc(-c4cc(C)ncn4)ccc32)CC1)c1ccc(C#CC2CC2)c(Cl)c1Cl (some centres not stated),192 nM,306 nM,,,,,,
Cc1ccc2c(c1)CCC2N1CCC(N(C)C(=O)N[C@@H](C)c2ccc(C#C[Si](C)(C)C)c(Cl)c2Cl)CC1 (some centres not stated),2000 nM,,,Not Active,,,,
COc1ccc([C@H](C)NC(=O)N(C)C2CCN(C3CCc4cc(N)ccc43)CC2)c(Cl)c1Cl (some centres not stated),1510 nM,,,Not Active,70.4 µL/min/mg,,,47.1 µL/min/mg
C#Cc1ccc([C@H](C)NC(=O)N(C)C2CCN(C3CCc4cc(-c5cc(C)ncn5)ccc43)CC2)c(Cl)c1Cl (some centres not stated),156 nM,10.6 nM,,,157 µL/min/mg,65.6 µL/min/mg,137 µL/min/mg,165 µL/min/mg
Cc1cc(-c2ccc3c(c2)CCC3N2CCC(N(C)C(=O)N[C@@H](C)c3ccc(-c4cnccn4)c(Cl)c3Cl)CC2)ncn1 (some centres not stated),369 nM,194 nM,> 30 µM,,,,,
C#Cc1ccc([C@H](C)NC(=O)N(C)C2CCN(C3CCc4cc(C)ccc43)CC2)c(Cl)c1Cl (some centres not stated),106 nM,,,Not Active,,,,
Cc1cc(-c2ccc3c(c2)CCC3N2CCC(N(C)C(=O)NCc3cccc(Cl)c3Cl)CC2)ncn1 (configuration not stated),2700 nM,,,Not Active,,,,

# From ChEMBL document CHEMBL4257564, “Rational Design, Synthesis, and Pharmacological Characterization of Novel Ghrelin Receptor Inverse Agonists as Potential Treatment against Obesity-Related Metabolic Diseases” (J Med Chem, 2018)
